From publication PMC4101349 (Translational Oncology, 2014)

Assays:
A549 cells = experiment: Alamar Blue cytotoxicity assay, A549; assay type: cell-based; settings: Homo sapiens, A549, 72 h, read-out: IC50 (50% inhibition of cell growth)
In short: (§1)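 Cells were seeded at 3000 per well and incubated overnight at 37°C. They were then exposed for 72 h to a range of test compound concentrations, alone or combined with a PI3K inhibitor. Alamar Blue was added for 6 h and absorbance read at 570 and 600 nm. IC50 was derived by the median-effect principle, as mean ± SD of three independent experiments. A549 was kept in DMEM; other lines in RPMI 1640 with 10% FBS, at 37°C and 5% CO2.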

[1] = test system: H460, A549, PC9, or PC9/gef B4 cells; experiment: Mouse xenograft models, suppression of tumor growth; assay type: in vivo, BALB/c nude mice; settings: H460, A549, PC9, PC9/gef B4 xenografts; BO-1509 5 mg/kg i.v. every other day times five; LY294002 40 mg/kg i.p. daily
PC9/gef B4 cells [2] = experiment: Alamar Blue cytotoxicity assay, PC9/gef B4; assay type: cell-based; settings: Homo sapiens, 72 h, read-out: IC50 (50% inhibition of cell growth)
In short: as §1

[3] = test system: DNA repair proteins (Mre11, Nbs1, pNbs1, Rad50, Rad51, FANCD2); experiment: Western blot of DNA repair proteins in lung cancer cells; assay type: cell-based, human; settings: LY294002 40 μM with 20 μM BO-1509, 24 hours; H460, A549, PC9, PC9/gef B4
In short: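 H460, A549, PC9 and PC9/gef B4 cells were treated for 24 h with 10-80 μM test compound. Alternatively, they received 20 μM test compound and/or 40 μM PI3K inhibitor for 24 h. Lysates in electrophoresis sample buffer were run on SDS-PAGE and transferred to PVDF. Membranes took primary antibodies overnight at 4°C and HRP secondary antibody for 1 h at room temperature. Detection was by chemiluminescence, with β-actin as loading control.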

PC9/gef B4 cells [4] = experiment: Mouse xenograft model, PC9/gef B4; assay type: in vivo, BALB/c nude mice; settings: PC9/gef B4-xenografted mice; LY294002 40 mg/kg i.p. daily
In short: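 PC9/gef B4 cells were implanted s.c. in the flank of male BALB/c nude mice, six weeks old. At about 70 mm3, mice were randomized into four groups: vehicle, test compound 5 mg/kg i.v. every other day ×5, PI3K inhibitor by daily i.p. injection, or the combination. Vehicle was saline with 8% DMSO, 6% Tween-80 and 16% cremophor. Caliper tumor volume was calculated as (length × width²)/2.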

[5] = Blood enzymes / biochemical parameters in treated mice; assay type: in vivo; settings: 10th day; BALB/c nude mice; mean ± SD
In short: (§2)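 Male BALB/c nude mice, six weeks old, received vehicle, test compound, PI3K inhibitor, or both. The test compound was given at 5 mg/kg i.v. on days 0, 2, 4, 6 and 8; the inhibitor at 40 mg/kg i.p. daily. Vehicle was 0.9% saline with 8% DMSO, 6% Tween-80 and 16% cremophor. Hematological and serum biochemical parameters were measured 1 day after the last i.v. injection.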

PC9 cells = experiment: Alamar Blue cytotoxicity assay, PC9; assay type: cell-based; settings: Homo sapiens, PC-9, 72 h, read-out: IC50 (50% inhibition of cell growth)
In short: as §1

H460 cells [6] = experiment: H460 xenograft: histopathology of tumor; assay type: in vivo, BALB/c nude mice; settings: H460-xenografted mice; 29th day; histopathologic examination
In short: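 Nude mice were inoculated s.c. in the flank with H460 cells (approximately 3 × 10^6 to 5 × 10^6 in 100 μl PBS). Dosing began at about 100 mm3: test compound 5 mg/kg i.v. every other day ×5, PI3K inhibitor 40 mg/kg i.p. daily, or both. Tumors were taken 24 h after the final treatment for cleaved caspase-3 immunohistochemistry. Lungs were taken 29 days after transplantation for H&E histology.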

H460 cells [7] = experiment: Alamar Blue cytotoxicity assay, H460; assay type: cell-based; settings: Homo sapiens, NCI-H460, 72 h, read-out: IC50 (50% inhibition of cell growth)
In short: as §1

[8] = Complete blood profile in treated mice; assay type: in vivo, BALB/c nude mice; settings: 10th day
In short: as §2

With `O=c1cc(N2CCOCC2)oc2c(-c3ccccc3)cccc12` [LY294002, 2-(4-morpholinyl)-8-phenyl-4H-1-benzopyran-4-one] the IC50 (A549 cells) was 28.4 ± 4.3 µM, the “suppression of the tumor burden” value [1] was “limited” and the IC50 (PC9/gef B4 cells [2]) was 31.3 ± 3.8 µM. For the same compound, the “BO-1509-induced increase in pNbs1 and Rad51” value [3] was “suppressed”, the “suppression of the tumor burden” value (PC9/gef B4 cells [4]) was roughly 40% and the AST [5] was 75.6 ± 17.8 U/l. For the same compound, the Alanine aminotransferase [5] was 31.6 ± 2.5 U/l, the Blood urea nitrogen [5] was 25.0 ± 5.8 mg/dL and the “Glucose (GLU-P)” value [5] was 172 ± 23 mg/dL. The LDH [5] was 463 ± 117 U/l, the IC50 (PC9 cells) was 56.9 ± 1.1 µM and the “metastasis in the lungs” value (H460 cells [6]) was 80%. The IC50 (H460 cells [7]) was 111 ± 15.1 µM, the Basophils ([8]; BALB/c nude mice, mean ± SD) was 0.07 ± 0.00 10^3/μl and the Eosinophils ([8]; BALB/c nude mice, mean ± SD) was 0.06 ± 0.01 10^3/μl. The Hematocrit ([8]; BALB/c nude mice, mean ± SD) was 54.1 ± 0.70%, the Hemoglobin ([8]; BALB/c nude mice, mean ± SD) was 16.25 ± 0.10 g/dL and the Lymphocytes ([8]; BALB/c nude mice, mean ± SD) was 0.81 ± 0.10 10^3/μl. For the same compound, the Mean cell hemoglobin ([8]; BALB/c nude mice, mean ± SD) was 15.40 ± 0.09 pg, the Mean cell volume ([8]; BALB/c nude mice, mean ± SD) was 51.5 ± 0.30 fL and the “Mean corpuscular hemoglobin concentration” value ([8]; BALB/c nude mice, mean ± SD) was 29.90 ± 0.30 g/dL. For the same compound, the Monocytes ([8]; BALB/c nude mice, mean ± SD) was 0.15 ± 0.05 10^3/μl, the Neutrophils ([8]; BALB/c nude mice, mean ± SD) was 1.27 ± 0.10 10^3/μl and the Platelets ([8]; BALB/c nude mice, mean ± SD) was 783 ± 86 10^3/μl. For the same compound, the RBC distribution width ([8]; BALB/c nude mice, mean ± SD) was 20.90 ± 1.00%, the RBCs ([8]; BALB/c nude mice, mean ± SD) was 10.53 ± 0.10 10^6/μl and the WBCs ([8]; BALB/c nude mice, mean ± SD) was 2.37 ± 0.20 10^3/μl. For the same compound, the “decrease of RBC count and hemoglobin concentration” value ([8]; treated mice versus control) was “minimal changes”.
